{"data": "Results pooled from the literature", "observed": "cell growth or viability", "note": "pIC50: −log10 of the molar value."}
{"SMILES": "Fc1ccc(NCc2ccc(Oc3ccccn3)cc2)cc1", "cell line": "Vero", "test": "MTT", "conditions": "72 h", "measurement": "CC50", "result": "> 300 µM"}
{"SMILES": "C=C1CC[C@@H](O)[C@]2(C)CC[C@H]3C(=C)C(=O)O[C@@H]3[C@@H]12", "cell line": "CHO-K1", "test": "MTT", "conditions": "72 h", "measurement": "CC50", "result": "31.3 µM"}
{"SMILES": "CC(C)=CCc1c(O)c(CC=C(C)C)c2occ(-c3ccc(O)cc3)c(=O)c2c1O", "cell line": "RAW264.7", "test": "MTT", "conditions": "100 µg/mL, 24 h", "measurement": "viability", "result": "91.4%"}
{"SMILES": "CCNc1nc(Nc2ccc(F)c(Cl)c2)c2ccccc2n1", "cell line": "Vero", "test": "MTT", "conditions": "125 µg/mL", "measurement": "viability", "result": "52.9%"}
{"SMILES": "C=C1CC[C@H]2C(C)=CC[C@H]3C(=C)C(=O)O[C@@H]3[C@@H]12", "cell line": "CHO-K1", "test": "MTT", "conditions": "72 h", "measurement": "CC50", "result": "7.3 µM"}
{"SMILES": "COc1ccc2c(Cc3ccccc3F)c3n(c(=O)c2c1OC)CCc1cc2c(cc1-3)OCO2", "cell line": "L929", "test": "CCK-8", "conditions": "24 h", "measurement": "pIC50", "result": 4.58}
{"SMILES": "O=S(=O)(NNc1nnc(Cl)c2ccccc12)c1ccc(F)cc1", "cell line": "Vero", "test": "MTT", "conditions": "250 µg/mL", "measurement": "viability", "result": "24.9%"}
{"SMILES": "CC(=O)O[C@H]1C(=O)[C@@]2(C)[C@H]([C@H](OC(=O)c3ccccc3)[C@]3(O)C[C@H](OC(=O)[C@H](O)[C@@H](NC(=O)c4ccccc4)c4ccccc4)C(C)=C1C3(C)C)[C@]1(OC(C)=O)CO[C@@H]1C[C@@H]2O", "cell line": "SMMC-7721", "test": "MTT", "conditions": "48 h", "measurement": "pIC50", "result": 5.37}
{"SMILES": "COC(=O)c1[nH]cc(-c2c[nH]c3ccc(Cl)cc23)c1-c1c[nH]c2ccc(Cl)cc12", "cell line": "RAW264.7", "test": "resazurin", "conditions": "72 h", "measurement": "CC50", "result": "> 10 µM"}
{"SMILES": "Cn1cnc2c1c(=O)n(CC(=O)Nc1c(Cl)cccc1Cl)c(=O)n2C", "cell line": "Vero", "test": "MTT", "conditions": "62.5 µg/mL", "measurement": "viability", "result": "99.8%"}
